A word on the IC50: it is the point on the concentration scale where inhibition reaches its midpoint. As usually defined, the Ki is the equilibrium dissociation constant of an inhibitor or competing ligand from its target.

In ChEMBL document CHEMBL1156937, “3'-[4-Aryl-(1,2,3-triazol-1-yl)]-3'-deoxythymidine analogues as potent and selective inhibitors of human mitochondrial thymidine kinase” (J Med Chem, 2010) one finds Ratio IC50, IC50 and Ki data, which are given here for 17 compounds.

The species named for one assay is Homo sapiens. As to the kind of experiment: Selectivity ratio of IC50 for human recombinant cytosolic thymidine kinase 1 to IC50 for human recombinant mitochondrial thymidine kinase 2.
Assay [1] deals with T1, Thymidine kinase 2, mitochondrial (Homo sapiens, UniProt O00142).
T1 sequence (O00142 whole entry): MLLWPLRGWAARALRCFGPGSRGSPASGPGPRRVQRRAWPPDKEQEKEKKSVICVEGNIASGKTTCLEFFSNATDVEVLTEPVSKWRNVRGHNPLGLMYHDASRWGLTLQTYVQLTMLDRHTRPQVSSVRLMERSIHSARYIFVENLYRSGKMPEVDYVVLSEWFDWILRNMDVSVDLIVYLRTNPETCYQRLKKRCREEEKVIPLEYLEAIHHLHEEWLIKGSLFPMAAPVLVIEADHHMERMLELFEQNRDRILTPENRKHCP
As to the kind of experiment: Inhibition of human recombinant mitochondrial thymidine kinase 2 assessed as inhibition of [methyl-3H]dThd phosphorylation after 30 mins by scintillation counting. The gist of the method: (§1)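 Recombinant enzyme in 50 mM Tris/HCl pH 8.0, 2.5 mM MgCl2, 10 mM DTT, 0.5 mM CHAPS, 3 mg/mL BSA, 2.5 mM ATP and 1 μM [methyl-3H]dThd. Inhibitor at 5-fold dilutions; 37 °C for 30 min, within the linear range. Reaction spotted on DE-81 filter disks, which were washed in 1 mM ammonium formate, water and ethanol. Radioactivity counted by scintillation. IC50 is the concentration halving dThd phosphorylation.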

Assay [2] has as its target T2, Thymidine kinase, cytosolic (Homo sapiens, UniProt P04183).
T2 sequence (P04183 whole entry): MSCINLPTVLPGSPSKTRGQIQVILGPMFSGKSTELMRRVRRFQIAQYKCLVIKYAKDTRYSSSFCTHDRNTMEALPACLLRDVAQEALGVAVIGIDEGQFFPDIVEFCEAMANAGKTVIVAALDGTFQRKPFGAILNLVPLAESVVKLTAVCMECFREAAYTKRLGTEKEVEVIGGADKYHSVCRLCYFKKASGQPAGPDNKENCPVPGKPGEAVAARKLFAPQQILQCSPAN
The assay can be described thus: Inhibition of human recombinant cytosolic thymidine kinase 1 assessed as inhibition of [methyl-3H]dThd phosphorylation after 30 mins by scintillation counting. The gist of the method: as §1

Assay [3] concerns the target T1, Thymidine kinase 2, mitochondrial. As to the kind of experiment: Inhibition of thymidine kinase 2.
Assay [4] can be described thus: Inhibition of Varicella zoster virus thymidine kinase assessed as inhibition of [methyl-3H]dThd phosphorylation after 30 mins by scintillation counting. The arrangement: species or system Human alphaherpesvirus 3. The gist of the method:
as §1

Another assay has as its target T3, Thymidine kinase (Human alphaherpesvirus 1, UniProt Q9QNF7).
T3 sequence (Q9QNF7 whole entry): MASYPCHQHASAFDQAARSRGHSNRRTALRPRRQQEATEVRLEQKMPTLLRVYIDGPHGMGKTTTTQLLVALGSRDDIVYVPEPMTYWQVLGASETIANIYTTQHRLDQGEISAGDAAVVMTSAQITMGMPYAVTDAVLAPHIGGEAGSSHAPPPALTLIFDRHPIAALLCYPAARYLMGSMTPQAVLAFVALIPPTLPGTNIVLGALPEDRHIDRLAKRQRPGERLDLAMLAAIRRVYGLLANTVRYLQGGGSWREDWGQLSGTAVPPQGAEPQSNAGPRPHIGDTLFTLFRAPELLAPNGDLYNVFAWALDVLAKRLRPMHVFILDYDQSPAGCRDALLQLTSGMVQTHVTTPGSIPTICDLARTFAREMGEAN
As to the kind of experiment: Inhibition of HSV1 thymidine kinase assessed as inhibition of [methyl-3H]dThd phosphorylation after 30 mins by scintillation counting. The gist of the method: as §1

Another assay concerns the target T4, Deoxynucleoside kinase (Drosophila melanogaster, UniProt Q9XZT6).
T4 sequence (Q9XZT6 whole entry): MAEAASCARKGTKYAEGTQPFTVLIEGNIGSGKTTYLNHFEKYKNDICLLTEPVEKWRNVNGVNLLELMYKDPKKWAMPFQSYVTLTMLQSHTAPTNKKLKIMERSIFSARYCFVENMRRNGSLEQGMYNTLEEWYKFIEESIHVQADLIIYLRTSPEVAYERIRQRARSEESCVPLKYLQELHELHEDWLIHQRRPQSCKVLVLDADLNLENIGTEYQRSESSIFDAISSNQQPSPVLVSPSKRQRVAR
The assay can be described thus: Inhibition of Drosophila melanogaster multifunctional deoxynucleoside kinase assessed as inhibition of [methyl-3H]dThd phosphorylation after 30 mins by scintillation counting. The gist of the method: as §1

Assay [5] concerns the target T1, Thymidine kinase 2, mitochondrial. The assay can be described thus: Competitive inhibition of human recombinant mitochondrial thymidine kinase 2 using ATP as substrate by Lineweaver-Burke plotting. Conditions: in the assay text read “using thymidine as substrate” for “using ATP as substrate”. The gist of the method: (§2)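 Purified recombinant TK-2 in the same radiometric filter-binding assay. For dThd-varied kinetics, dThd was 0.4–5 μM with ATP saturating at 2.5 mM. For ATP-varied kinetics, ATP was 5–100 μM with dThd saturating at 20 μM. Km, Ki and inhibition mode were derived from Lineweaver-Burk plots.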

For assay [6] the target is unchanged. The assay can be described thus: Uncompetitive inhibition of human recombinant mitochondrial thymidine kinase 2 using thymidine as substrate by Lineweaver-Burke plotting. The following applies: in the assay text read “using ATP as substrate” for “using thymidine as substrate”. The gist of the method: as §2

Each structure is given as a SMILES string.

As for `Cc1cn([C@H]2C[C@H](NC(=S)Nc3ccc(Cl)c(C(F)(F)F)c3)[C@@H](CO)O2)c(=O)[nH]c1=O`, the Ratio IC50 in the assay filed under Homo sapiens worked out at 2100. For the same compound, the IC50 in assay [1] was determined as 0.15 µM; in assay [2], 316 µM.

In assay [3], `CNC(=O)c1ccc(C(OCCCCCCCCn2cc(C)c(=O)[nH]c2=O)(c2ccccc2)c2ccccc2)cc1` had a half-maximal inhibitory concentration (IC50) of 0.4 µM.

Turning to `Cc1cn([C@H]2C[C@H](n3cc(Cc4ccccc4)nn3)[C@@H](CO)O2)c(=O)[nH]c1=O`, the IC50 in assay [4] worked out at 6.4 µM; at Thymidine kinase, 158 µM; in [1] it was 0.3 µM; in assay [2] it was 318 µM; on Deoxynucleoside kinase, 3.9 µM.

Consider `Cc1cn([C@H]2C[C@H](n3cc(-c4ccccc4)nn3)[C@@H](CO)O2)c(=O)[nH]c1=O`, for which the IC50 turned out to be 2.5 µM in assay [4]; 28 µM on Thymidine kinase; 0.32 µM in [1]; 54 µM in [2]; 2.2 µM at Deoxynucleoside kinase.

On to `CCCCCC(=O)N[C@H]1C[C@H](n2cc(C)c(=O)[nH]c2=O)O[C@@H]1CO`, for which affinity in assay [3] was put at a Ki of 0.15 µM.

Turning to `Cc1cn([C@H]2C[C@H](n3nncc3-c3ccccc3)[C@@H](CO)O2)c(=O)[nH]c1=O`, the IC50 in [4] was 19 µM; at Thymidine kinase it was 445 µM; in assay [1], 1.1 µM; in assay [2] it was at least 500 µM; on Deoxynucleoside kinase it was 17 µM.

As to `Cc1cn([C@H]2C[C@H](n3cc(-c4ccc(Cl)cc4)nn3)[C@@H](CO)O2)c(=O)[nH]c1=O`, the IC50 in assay [4] was 3.3 µM; on Thymidine kinase it was 27 µM; in assay [1], 0.046 µM; in [2], 71 µM; at Deoxynucleoside kinase it was 1.8 µM.

On to `CCCCc1cn([C@H]2C[C@H](n3cc(C)c(=O)[nH]c3=O)O[C@@H]2CO)nn1`, for which the IC50 in [4] came to 4.3 µM; at Thymidine kinase, 95 µM; in assay [1], 0.23 µM; in [2], 366 µM; at Deoxynucleoside kinase it was 4.1 µM.

Take `Cc1cn([C@H]2C[C@H](n3ccnn3)[C@@H](CO)O2)c(=O)[nH]c1=O`: the IC50 in [4] is 15 µM; at Thymidine kinase, 212 µM; in assay [1], 4.7 µM; in [2], at least 500 µM; at Deoxynucleoside kinase it was 40 µM.

In the case of `Cc1cn([C@H]2C[C@H](NC(=S)Nc3ccc(Cl)c(C(F)(F)F)c3)[C@@H](COC(c3ccccc3)(c3ccccc3)c3ccccc3)O2)c(=O)[nH]c1=O`, the IC50 (in assay [4]; at Thymidine kinase; in assay [1]; in [2]; at Deoxynucleoside kinase) was over 500 µM in each case.

Turning to `O=c1[nH]c(=O)n([C@H]2C[C@H](n3cc(-c4ccc(Cl)cc4)nn3)[C@@H](CO)O2)cc1/C=C/Br`, the IC50 was 1.7 µM in assay [4]; 4.5 µM at Thymidine kinase; 0.036 µM in assay [1]; over 500 µM in assay [2]; 0.46 µM on Deoxynucleoside kinase. Besides, the Ki in assay [5] was 0.012 µM; in assay [6], 0.41 µM. Also, in the assay listed under Homo sapiens, the Ratio IC50 was over 14000.

As to `Cc1cn([C@H]2C[C@H](n3cc(-c4ccc(Cl)c(Cl)c4)nn3)[C@@H](CO)O2)c(=O)[nH]c1=O`, the IC50 in assay [4] stood at 2.7 µM; on Thymidine kinase, 30 µM; in assay [1], 0.042 µM; in [2] it was 75 µM; at Deoxynucleoside kinase, 0.99 µM.

`O=c1[nH]c(=O)n([C@@H]2O[C@H](CO)[C@@H](O)C2O)cc1/C=C/Br` (single isomer, unassigned) [SORIVUDINE]: affinity in assay [3] was put at a Ki of 10.4 µM.

`Cc1cn([C@H]2C[C@H](n3nncc3-c3ccc(Cl)cc3)[C@@H](CO)O2)c(=O)[nH]c1=O`: the IC50 on Thymidine kinase was 392 µM; in assay [1], 4 µM; in assay [2], 109 µM; at Deoxynucleoside kinase, 30 µM.

Consider `Cc1cn([C@H]2C[C@H](n3cc(CC4CCCC4)nn3)[C@@H](CO)O2)c(=O)[nH]c1=O`, for which the IC50 in assay [4] came out at 3.1 µM; on Thymidine kinase, 48 µM; in assay [1], 0.15 µM; in [2] it was 177 µM; at Deoxynucleoside kinase it was 3 µM.

Regarding `O=c1[nH]c(=O)n([C@H]2C[C@H](n3cc(-c4ccccc4)nn3)[C@@H](CO)O2)cc1/C=C/Br`, the IC50 in assay [4] was 3.7 µM; at Thymidine kinase it was 36 µM; in assay [1] it was 0.25 µM; in [2] it was over 500 µM; at Deoxynucleoside kinase it was 2.9 µM.

Regarding `Cc1cn([C@H]2C[C@H](n3cc(-c4ccccn4)nn3)[C@@H](CO)O2)c(=O)[nH]c1=O`, the IC50 came out at 3.1 µM in [4]; 46 µM on Thymidine kinase; 1.3 µM in [1]; 316 µM in [2]; 3.8 µM on Deoxynucleoside kinase.
